Active and inactive are the calls of the source. The rule behind the calls is not given here.
Legend:
HCT-116 [1] = assay: Antiproliferative activity against human HCT116 cells after 48 hrs by MTT assay; type: functional, cell-based; settings: HCT-116, 48 h
Outline: (§1)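 Cells seeded at 3000–5000 per well in DMEM with 10% FBS and preincubated 24 h at 37 °C. Cell numbers were titrated so controls stay in exponential growth, then 48 h drug exposure. MTT added for 4 h, formazan pelleted by centrifugation and dissolved in DMSO, OD read at 490 nm. IC50 calculated from inhibition ratios, mean of three separate experiments in triplicate.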

MCF7 = assay: Antiproliferative activity against human MCF7 cells after 48 hrs by MTT assay; type: functional, cell-based; settings: MCF7, 48 h; outline: as §1
[2] = Antiproliferative activity against human U87MG cells after 48 hrs by MTT assay; type: functional, cell-based, U-87MG ATCC; settings: U-87 MG; outline: as §1
Mus musculus [3] = assay: Toxicity in mouse S180 cells xenografted mouse assessed as mortality at 20 mg/kg, po; type: organism-based, CCRF S-180; design: dose 20 mg/kg, route oral; settings: in vivo
HCT-116 [4] = assay: Inhibition of PI3K in human HCT116 cells assessed as reduction of AKT phosphorylation at Ser473 at 10 uM after 1 hr by Western blot analysis; type: cell-based
Outline: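 HCT-116 cells seeded at 1 × 10⁶ per well in DMEM with 10% FBS and grown 16 h at 37 °C. Treated 1 h at 37 °C at […] or with DMSO. Cells washed in ice-cold PBS, lysed, and clarified at 12,000 rpm for 20 min at 4 °C. Protein quantified by BCA, run on SDS-PAGE, transferred to nitrocellulose, and probed for AKT and p-Ser473 AKT.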

CCRF S-180 [5] = assay: Antitumor activity against mouse S180 cells xenografted in mouse assessed as inhibition of tumor growth at 1 mg/kg, po qd for 10 days relative to control; type: functional; settings: CCRF S-180, 240 h
Outline: (§2)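 Mice bearing sarcoma S-180 randomized into three groups of 6. Compound in DMSO/PEG400/5% glucose (10:60:30) given orally once daily for 10 days at 1 or 5 mg/kg. The solvent group received the same volume of vehicle. Mice sacrificed on Day 11, tumors weighed, and tumor-weight inhibitory ratio calculated versus the solvent group.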

Mus musculus [6] = assay: Toxicity in mouse S180 cells xenografted mouse assessed as change on body weight at 5 mg/kg, po qd for 10 days; type: organism-based, CCRF S-180; design: dose 5 mg/kg, route oral; settings: in vivo, 240 h
Outline: (§3)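 S-180 tumor-bearing mice (6 per group) dosed orally once daily for 10 days at 1 or 5 mg/kg in DMSO/PEG400/5% glucose (10:60:30), with a vehicle solvent group. Body weights recorded daily. Animals sacrificed on Day 11.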

CCRF S-180 [7] = assay: Antitumor activity against mouse S180 cells xenografted in mouse assessed as inhibition of tumor growth at 5 mg/kg, po qd for 10 days relative to control; type: functional; settings: CCRF S-180, 240 h; outline: as §2
Mus musculus [8] = assay: Toxicity in mouse S180 cells xenografted mouse assessed as change on body weight at 1 mg/kg, po qd for 10 days; type: organism-based, CCRF S-180; design: dose 1 mg/kg, route oral; settings: in vivo, 240 h; outline: as §3

Row | IC50 (HCT-116 [1]) | IC50 (MCF7) | Compound | IC50 [2] | Activity (Mus musculus [3]) | inhibition (HCT-116 [4]) | inhibition in vivo at 1 mg/kg (CCRF S-180 [5]) | Activity (Mus musculus [6]) | inhibition in vivo at 5 mg/kg (CCRF S-180 [7]) | Activity (Mus musculus [8])
1 | 1380 nM | 1360 nM | COc1ncc(-c2ccn3nc(NC(C)=O)nc3c2)cc1NS(=O)(=O)c1ccc(C)cc1 | 2030 nM |  |  |  |  |  | 
2 | 4610 nM | 2410 nM | COCCNc1nc2ccc(-c3cnc(OC)c(NS(=O)(=O)c4ccc(F)cc4)c3)cn2n1 | 6390 nM |  |  |  |  |  | 
3 | 1320 nM | 1730 nM | COc1ncc(-c2ccn3nc(NC(C)=O)nc3c2)cc1NS(=O)(=O)c1ccc(F)cc1 | 2410 nM |  |  |  |  |  | 
4 | 740 nM | 870 nM | COc1ncc(-c2ccc3nc(NC(C)=O)nn3c2)cc1NS(=O)(=O)c1ccc(F)cc1F | 2000 nM |  |  |  |  |  | 
5 | 1330 nM | 1240 nM | COc1ncc(-c2ccn3nc(NC(C)=O)nc3c2)cc1NS(=O)(=O)c1ccc(Cl)cc1 | 2120 nM |  |  |  |  |  | 
6 | 9230 nM | 19800 nM | CC(=O)Nc1nc2ccc(-c3cnc(Cl)c(NS(=O)(=O)c4ccc(F)cc4)c3)cn2n1 | 6950 nM |  |  |  |  |  | 
7 | 9980 nM | > 60000 nM | O=C(Nc1nc2ccc(-c3cnc(Cl)c(NS(=O)(=O)c4ccc(F)cc4)c3)cn2n1)C1CC1 | 11000 nM |  |  |  |  |  | 
8 | 4910 nM | 2540 nM | CNC(=O)CNc1nc2ccc(-c3cnc(OC)c(NS(=O)(=O)c4ccc(F)cc4)c3)cn2n1 | 7290 nM |  |  |  |  |  | 
9 | 600 nM | 810 nM | COc1ncc(-c2ccc3nc(NC(C)=O)nn3c2)cc1NS(=O)(=O)c1ccc(C)cc1 | 1600 nM |  |  |  |  |  | 
10 |  | 230 nM | CC(=O)Nc1nc2ccc(-c3cnc(Cl)c(NS(=O)(=O)c4ccc(F)cc4)c3)cc2s1 |  |  | Active |  |  |  | 
11 | 8640 nM | 12600 nM | COc1ncc(-c2ccc3nc(NCC(=O)O)nn3c2)cc1NS(=O)(=O)c1ccc(F)cc1 | 9810 nM |  |  |  |  |  | 
12 | 2220 nM | 1640 nM | COc1ncc(-c2ccc3nc(NC(C)=O)nn3c2)cc1NS(=O)(=O)C1CC1 | 3730 nM |  |  |  |  |  | 
13 | 3400 nM | 1550 nM | COc1ncc(-c2ccc3nc(N)nn3c2)cc1NS(=O)(=O)c1ccc(C)cc1 | 2510 nM |  |  |  |  |  | 
14 | 2650 nM | 3250 nM | CC(=O)Nc1nc2ccc(-c3cnc(Cl)c(NS(=O)(=O)c4ccc(C)cc4)c3)cn2n1 | 3760 nM |  |  |  |  |  | 
15 | 1740 nM | 2590 nM | COc1ncc(-c2ccc3nc(NC(=O)C4CC4)nn3c2)cc1NS(=O)(=O)c1ccc(F)cc1 | 4850 nM |  |  |  |  |  | 
16 | 1160 nM | 730 nM | Cn1c(=O)n(-c2ccc(C(C)(C)C#N)cc2)c2c3cc(-c4cnc5ccccc5c4)ccc3ncc21 [DACTOLISIB] | 1320 nM |  |  |  |  |  | 
17 | 2970 nM | 1930 nM | COc1ncc(-c2ccc3nc(N)nn3c2)cc1NS(=O)(=O)c1ccc(F)cc1 | 3950 nM |  |  |  |  |  | 
18 | 9350 nM | 1350 nM | CCOCCNc1nc2ccc(-c3cnc(OC)c(NS(=O)(=O)c4ccc(F)cc4)c3)cn2n1 | 8150 nM |  |  |  |  |  | 
19 | 740 nM | 2010 nM | COc1ncc(-c2ccc3nc(NC(C)=O)nn3c2)cc1NS(=O)(=O)c1ccc(Cl)cc1 | 2090 nM |  |  |  |  |  | 
20 | 4370 nM | 4410 nM | CCOC(=O)CNc1nc2ccc(-c3cnc(OC)c(NS(=O)(=O)c4ccc(F)cc4)c3)cn2n1 | 7940 nM |  |  |  |  |  | 
21 | 2500 nM | 1820 nM | COc1ncc(-c2ccc3nc(N)nn3c2)cc1NS(=O)(=O)c1ccc(Cl)cc1 | 3110 nM |  |  |  |  |  | 
22 | 6100 nM | 8400 nM | COc1ncc(-c2ccc3nc(NCC(N)=O)nn3c2)cc1NS(=O)(=O)c1ccc(F)cc1 | 5800 nM |  |  |  |  |  | 

Row | Compound | IC50 (HCT-116 [1]) | IC50 (MCF7) | IC50 [2] | Activity (Mus musculus [3]) | inhibition (HCT-116 [4]) | inhibition in vivo at 1 mg/kg (CCRF S-180 [5]) | Activity (Mus musculus [6]) | inhibition in vivo at 5 mg/kg (CCRF S-180 [7]) | Activity (Mus musculus [8])
23 | COc1ncc(-c2ccn3nc(N)nc3c2)cc1NS(=O)(=O)c1ccc(F)cc1 | 820 nM | 920 nM | 1770 nM | Toxic | Active |  |  |  | 
24 | COc1ncc(-c2ccc3nc(NC(C)=O)nn3c2)cc1NS(=O)(=O)c1ccc(F)cc1 | 850 nM | 840 nM | 1820 nM | Non-toxic | Active | 20% | < 90% | 75.8% | Non-toxic

Reference: ChEMBL document CHEMBL2417528, “Synthesis and anticancer activity evaluation of a series of [1,2,4]triazolo[1,5-a]pyridinylpyridines in vitro and in vivo” (Eur J Med Chem, 2013)
